Data as given in ChEMBL document CHEMBL1151475, “Thiopurine drugs azathioprine and 6-mercaptopurine inhibit Mycobacterium paratuberculosis growth in vitro” (2008).

Legend:
Type in all cases: functional
Mycolicibacterium phlei = assay: Antituberculosis activity against Mycobacterium phlei ATCC 11758 assessed as minimum drug level required for killing after 56 days by MGIT 960 susceptibility test
How it was run: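 Duplicate MGIT ParaTB tubes with egg yolk and supplement received 10^5 to 10^6 CFU and thiopurine (in 0.05 M NaOH/10 mM PBS) at final 0.5 to 64.0 μg/ml, plus 128.0 μg/ml for some strains. Tubes were incubated at 37°C in the MGIT 960. The value is the minimum concentration whose tubes never signalled positive by 56 days.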

[1] = tested on: Mycobacterium avium subsp. paratuberculosis; assay: Antituberculosis activity against Mycobacterium paratuberculosis B236 isolated from bovine assessed as minimum drug level required for inhibition by MGIT 960 susceptibility test
How it was run: (§1)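 10^5 to 10^6 CFU from single-cell suspensions inoculated in duplicate into MGIT ParaTB medium with supplement and egg yolk. Drugs were at final 0.5–64.0 μg/ml, with 128.0 μg/ml added for some strains. Tubes were incubated at 37°C in MGIT 960. Inhibition is the lowest concentration giving a time to detection longer than a drug-free 1:100 inoculum control. Killing is no positive signal through 56 days.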

[2] = tested on: Mycobacterium avium subsp. paratuberculosis; assay: Antituberculosis activity against Mycobacterium paratuberculosis B244 isolated from bovine assessed as minimum drug level required for killing after 56 days by MGIT 960 susceptibility test; how it was run: as §1
[3] = tested on: Mycolicibacterium smegmatis; assay: Antituberculosis activity against Mycobacterium smegmatis ATCC 14468 assessed as minimum drug level required for inhibition by MGIT 960 susceptibility test
How it was run: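 MGIT ParaTB tubes were supplemented with egg yolk and inoculated in duplicate with 10^5 to 10^6 CFU from single-cell suspensions. Thiopurines were dissolved in 0.05 M NaOH in 10 mM PBS and tested at final 0.5 to 64.0 μg/ml, with 128.0 μg/ml added for some strains. Tubes ran at 37°C in the MGIT 960. The value is the lowest concentration giving a time-to-detection longer than a drug-free 1:100 inoculum control.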

[4] = tested on: Mycobacterium avium subsp. paratuberculosis; assay: Antituberculosis activity against Mycobacterium paratuberculosis UCF-5 isolated from Crohn's disease patient assessed as minimum drug level required for killing after 56 days by MGIT 960 susceptibility test; how it was run: as §1
Escherichia coli = assay: Antituberculosis activity against Escherichia coli ATCC 25922 clinical isolate assessed as minimum drug level required for inhibition by MGIT 960 susceptibility test
[5] = tested on: Mycobacterium avium subsp. paratuberculosis; assay: Antituberculosis activity against Mycobacterium paratuberculosis B238 isolated from bovine assessed as minimum drug level required for inhibition by MGIT 960 susceptibility test; how it was run: as §1
[6] = tested on: Mycobacterium avium subsp. paratuberculosis; assay: Antituberculosis activity against Mycobacterium paratuberculosis UCF-4 isolated from Crohn's disease patient assessed as minimum drug level required for killing after 56 days by MGIT 960 susceptibility test; how it was run: as §1
[7] = tested on: Mycobacterium avium subsp. paratuberculosis; assay: Antituberculosis activity against Mycobacterium paratuberculosis UCF-7 isolated from Crohn's disease patient assessed as minimum drug level required for killing after 56 days by MGIT 960 susceptibility test; how it was run: as §1
[8] = tested on: Mycobacterium avium subsp. paratuberculosis; assay: Antituberculosis activity against Mycobacterium paratuberculosis B213 isolated from bovine assessed as minimum drug level required for inhibition by MGIT 960 susceptibility test; how it was run: as §1
[9] = tested on: Mycobacterium avium subsp. paratuberculosis; assay: Antituberculosis activity against Mycobacterium paratuberculosis B236 isolated from bovine assessed as minimum drug level required for killing after 56 days by MGIT 960 susceptibility test; how it was run: as §1
Mycobacterium avium = assay: Antituberculosis activity against Mycobacterium avium WSLH1544 isolated from water assessed as minimum drug level required for killing within 15 days by MGIT 960 susceptibility test
Enterococcus faecalis = assay: Antituberculosis activity against Enterococcus faecalis ATCC 29212 isolated from human urine assessed as minimum drug level required for killing after 56 days by MGIT 960 susceptibility test

**Q.** Which Activity (Mycolicibacterium phlei) does the source give for Sc1ncnc2nc[nH]c12 [MERCAPTOPURINE ANHYDROUS] here?
**A.** 16 µg/mL

**Q.** And the Activity [1]?
**A.** 4 µg/mL

**Q.** And the Activity [2]?
**A.** >32 µg/mL

**Q.** What about the Activity [3] of the same compound?
**A.** >128 µg/mL

**Q.** And the Activity [4]?
**A.** >32 µg/mL

**Q.** What about the Activity (Escherichia coli) of the same compound?
**A.** >128 µg/mL

**Q.** And the Activity [5]?
**A.** 4 µg/mL

**Q.** What about the Activity [6] of the same compound?
**A.** >32 µg/mL

**Q.** And the Activity [7]?
**A.** 8 µg/mL

**Q.** What about the Activity [8] of the same compound?
**A.** 4 µg/mL

**Q.** What about the Activity [9] of the same compound?
**A.** >32 µg/mL

**Q.** What about the Activity (Mycobacterium avium) of the same compound?
**A.** >64 µg/mL

**Q.** What about the Activity (Enterococcus faecalis) of the same compound?
**A.** >128 µg/mL
